Measured values reported in ChEMBL document CHEMBL1240464, “Synthesis, structure and in vitro antibacterial activities of new hybrid disinfectants quaternary ammonium compounds: pyridinium and quinolinium stilbene benzenesulfonates” (2010).
The source made the active and inactive calls.

Experiments:
Type in all cases: functional, organism-based
[1] = system: Staphylococcus aureus; assay: Antibacterial activity against Staphylococcus aureus TISTR517 at up to 300 ug/ml after 8 to 12 hrs by colorimetric microdilution broth technique
Method in brief: (§1)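 Broth microdilution in RPMI1640. Bacterial suspension in RPMI1640 is mixed with 1% Alamar Blue. Sample dissolved in DMSO at 25 mg/ml (stock) is added to the first row, then serially diluted two-fold down the plate to 128-fold. Plates are incubated at 37 °C for 8–12 h. MIC is the lowest concentration preventing the Alamar Blue change from blue to red. At least three repeats.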

[2] = system: Bacillus subtilis; assay: Antibacterial activity against Bacillus subtilis at up to 300 ug/ml after 8 to 12 hrs by colorimetric microdilution broth technique; method in brief: as §1
[3] = system: Enterococcus faecalis; assay: Antibacterial activity against vancomycin-resistant Enterococcus faecalis ATCC 51299 at up to 300 ug/ml after 8 to 12 hrs by colorimetric microdilution broth technique
Method in brief: (§2)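 Broth microdilution with a colorimetric read-out. Bacteria were suspended in RPMI1640 with 1% Alamar Blue. Compound was dissolved in DMSO as a 25 mg/ml stock and added to the first row, then serially halved to a 128-fold final dilution. Plates were incubated at 37 °C for 8–12 h. MIC was the lowest concentration preventing the blue-to-red indicator change. Each assay was run at least three times.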

[4] = system: Enterococcus faecalis; assay: Antibacterial activity against Enterococcus faecalis TISTR459 at up to 300 ug/ml after 8 to 12 hrs by colorimetric microdilution broth technique; method in brief: as §1
[5] = system: Pseudomonas aeruginosa; assay: Antibacterial activity against Pseudomonas aeruginosa at up to 300 ug/ml after 8 to 12 hrs by colorimetric microdilution broth technique; method in brief: as §1
[6] = system: Salmonella typhi; assay: Antibacterial activity against Salmonella typhi at up to 300 ug/ml after 8 to 12 hrs by colorimetric microdilution broth technique; conditions: Salmonella enterica subsp. enterica serovar Typhi; method in brief: as §2
[7] = system: Shigella sonnei; assay: Antibacterial activity against Shigella sonnei at up to 300 ug/ml after 8 to 12 hrs by colorimetric microdilution broth technique; method in brief: as §1

Measured: MIC

CCOc1ccc(/C=C/c2cccc[n+]2C)cc1.O=S(=O)([O-])c1ccc(Br)cc1
not listed: [6] | [7]
inactive: all other assays above

CN(C)c1ccc(/C=C/c2cccc[n+]2C)cc1.O=S(=O)([O-])c1ccc(Br)cc1
inactive: all assays above

CCOc1ccc(/C=C/c2cccc[n+]2C)cc1.COc1ccc(S(=O)(=O)[O-])cc1
inactive: all assays above

CCOc1ccc(/C=C/c2cccc[n+]2C)cc1.Nc1ccc(S(=O)(=O)[O-])cc1
inactive: all assays above

CN(C)c1ccc(/C=C/c2cccc[n+]2C)cc1.Nc1ccc(S(=O)(=O)[O-])cc1
not listed: [3]
inactive: all other assays above

CCOc1ccc(/C=C/c2cccc[n+]2C)cc1
inactive: all assays above
